From ChEMBL document CHEMBL1140209, “Synthesis and pharmacological characterization of novel druglike corticotropin-releasing factor 1 antagonists” (J Med Chem, 2008)
pIC50: −log10 of the molar value. The source made the active and inactive calls. The calls are words filed in the database; no cut-off is given here.

Tests used:
[1] = target: T1, Corticotropin-releasing factor receptor 1 (Homo sapiens, UniProt P34998); assay: Displacement of [125I]sauvagine from human recombinant CRF1 receptor expressed in CHO cells; type: cell-based
T1 sequence (P34998 whole entry): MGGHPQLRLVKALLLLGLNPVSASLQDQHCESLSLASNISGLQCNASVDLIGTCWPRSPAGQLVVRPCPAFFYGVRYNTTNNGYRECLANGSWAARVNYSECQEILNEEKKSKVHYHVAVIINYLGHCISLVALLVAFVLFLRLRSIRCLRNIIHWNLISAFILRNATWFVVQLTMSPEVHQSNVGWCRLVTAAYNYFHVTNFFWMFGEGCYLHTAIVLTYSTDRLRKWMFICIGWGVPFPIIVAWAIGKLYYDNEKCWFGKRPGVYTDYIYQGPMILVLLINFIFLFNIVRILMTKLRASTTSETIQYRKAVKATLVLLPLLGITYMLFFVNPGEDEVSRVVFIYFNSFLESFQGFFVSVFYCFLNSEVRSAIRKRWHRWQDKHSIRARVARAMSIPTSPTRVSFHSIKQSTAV

[2] = Oral bioavailability in marmoset at 10 mg/kg; type: ADME, organism-based, Callithrix jacchus; settings: in vivo
[3] = Volume of distribution at steady state in marmoset at 1 mg/kg, iv or 10 mg/kg, po; type: ADME, organism-based, Callithrix jacchus; settings: in vivo, read-out: Vdss
Callithrix jacchus [4] = assay: Toxic sedative effect in po dosed marmoset assessed as effect on number of physiological jumps; type: toxicity, organism-based; settings: in vivo
[5] = Ratio of drug level in brain to plasma in gerbil at 10 mg/kg, po after 1 hr; type: ADME, organism-based; parameters: dose 10 mg/kg, route oral; settings: gerbillinae, brain and plasma
[6] = target: T2, Corticotropin-releasing factor receptor 2 (Homo sapiens) (UniProt Q13324); assay: Antagonist activity at human CRF2 receptor expressed in CHO cells assessed as effect on sauvagine-induced cAMP production; type: functional, cell-based
T2 sequence (whole entry): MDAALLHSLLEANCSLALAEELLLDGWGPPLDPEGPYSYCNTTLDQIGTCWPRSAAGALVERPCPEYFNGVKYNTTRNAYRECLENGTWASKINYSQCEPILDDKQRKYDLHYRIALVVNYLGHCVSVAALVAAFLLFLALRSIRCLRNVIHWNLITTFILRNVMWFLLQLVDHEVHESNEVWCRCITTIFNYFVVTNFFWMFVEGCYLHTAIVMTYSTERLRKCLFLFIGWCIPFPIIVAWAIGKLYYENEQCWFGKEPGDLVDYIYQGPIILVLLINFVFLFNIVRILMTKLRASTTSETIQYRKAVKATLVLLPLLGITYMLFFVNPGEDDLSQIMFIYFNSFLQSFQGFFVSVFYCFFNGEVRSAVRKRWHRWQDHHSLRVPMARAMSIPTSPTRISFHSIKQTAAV
Summary of the method: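 CHO cells expressing human CRF2 receptor; cAMP was stimulated with 0.5 nM sauvagine, and the antagonist was tested at concentrations up to 10 µM.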

Rattus norvegicus = assay: Anxiolytic activity in ip dosed ultrasonic vocalization rat model assessed as reduction of vocalization duration administered 30 mins before ultrasonic vocalizations; type: functional, organism-based
Meriones unguiculatus [7] = assay: Anxiolytic activity in Mongolian gerbils forepaw treading model assessed as reduction of time spent in CRF-induced piano playing behavior at 30 mg/kg, po administered 180 mins before CRF challenge; type: functional, organism-based; parameters: dose 30 mg/kg
Meriones unguiculatus [8] = assay: Anxiolytic activity in Mongolian gerbils forepaw treading model assessed as reduction of time spent in CRF-induced piano playing behavior at 30 mg/kg, po administered 60 mins before CRF challenge; type: functional, organism-based; parameters: dose 30 mg/kg
[9] = Plasma clearance in rat at 1 mg/kg, iv or 10 mg/kg, po; type: ADME, organism-based
[10] = target: T1, Corticotropin-releasing factor receptor 1; assay: Antagonist activity at human CRF1 receptor expressed in CHO cells assessed as effect on sauvagine-induced cAMP production; type: functional, cell-based; settings: read-out: pA2 (converted)
Summary of the method: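 CHO cells transfected with human CRF1 receptor; sauvagine concentration-response curves for cAMP were run with increasing antagonist concentrations and analysed by Schild plot (n = 6). Potency was taken as pA2, the concentration that doubles the sauvagine ED50. Antagonist alone, up to 10 µM, was also tested on cAMP without sauvagine.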

Callithrix jacchus [11] = assay: Anxiolytic activity in po dosed marmoset assessed as reduction of number of postures by marmoset human threat test; type: functional, organism-based
Meriones unguiculatus [12] = assay: Anxiolytic activity in po dosed Mongolian gerbils forepaw treading model assessed as reduction of time spent in CRF-induced piano playing behavior administered 1 hr before CRF challenge; type: functional, organism-based
[13] = Volume of distribution at steady state in rat at 1 mg/kg, iv or 10 mg/kg, po; type: ADME, organism-based; settings: in vivo, read-out: Vdss
[14] = Oral bioavailability in rat at 10 mg/kg; type: ADME, organism-based; settings: in vivo
[15] = Half life in rat at 1 mg/kg, iv or 10 mg/kg, po; type: ADME, organism-based; settings: in vivo
Meriones unguiculatus [16] = assay: Anxiolytic activity in Mongolian gerbils forepaw treading model assessed as reduction of time spent in CRF-induced piano playing behavior at 30 mg/kg, po administered 360 mins before CRF challenge; type: functional, organism-based; parameters: dose 30 mg/kg
[17] = Half life in marmoset at 1 mg/kg, iv or 10 mg/kg, po; type: ADME, organism-based, Callithrix jacchus; settings: in vivo
[18] = Plasma clearance in marmoset at 1 mg/kg, iv or 10 mg/kg, po; type: ADME, organism-based, Callithrix jacchus
[19] = Ratio of drug level in brain to plasma in rat at 1 mg/kg, iv after 1 hr; type: ADME, organism-based; parameters: dose 1 mg/kg, route intravenous; settings: brain and plasma

Row | SMILES | pIC50 [1] | other results
1 | COc1ccc(N2CCc3c(-n4ccc(N5CCCNC5=O)n4)cc(C)nc32)c(C)c1 | 6.84 | –
2 | COc1ccc(N2CCc3c(-n4ccc(N5CCNS5(=O)=O)n4)cc(C)nc32)c(C)c1 | 6.51 | –
3 | Cc1cc(-n2ccc(N3CCNC3=O)n2)c2c(n1)N(c1ccc(OC(F)(F)F)cc1C)CC2 | 7.17 | –
4 | CCc1cc(C#N)ccc1N1CCc2c(-n3ccc(N4CCNC4=O)n3)cc(C)nc21 | 7.30 | –
5 | CCOc1ccc(N2CCc3c(-n4ccc(N5CCNC5=O)n4)cc(C)nc32)c(C)c1 | 6.50 | –
6 | COc1cc(-n2cccn2)ccc1N1CCc2c(-n3ccc(-n4cc[nH]c4=O)n3)cc(C)nc21 | 6.44 | –
7 | Cc1cc(-n2ccc(N3CCNC3=O)n2)c2c(n1)N(c1ccc(OC(C)C)cc1C)CC2 | 5.91 | –
8 | COc1ccc(N2CCc3c(-n4ccc(N5CCCC5=O)n4)cc(C)nc32)c(C)c1 | 6.91 | –
9 | COc1ccc(N2CCc3c(-n4ccc(N5CCOC5=O)n4)cc(C)nc32)c(C)c1 | 5.71 | –
10 | Cc1cc(-n2ccc(N3CCNC3=O)n2)c2c(n1)N(c1ccc(-n3cccn3)cc1C)CC2 | 6.43 | –
11 | Cc1cc(-n2ccc(N3CCNC3=O)n2)c2c(n1)N(c1ccc(C#N)cc1C(F)(F)F)CC2 | 7.49 | –
12 | COc1ccc(N2CCc3c(-n4ccc(N5CCNC5=O)n4)cc(C)nc32)c(C(F)F)c1 | 7.25 | –
13 | Cc1cc(-n2ccc(N3CCNC3=O)n2)c2c(n1)N(c1ccc(Cl)cc1Cl)CC2 | 6.80 | –
14 | Cc1cc(-n2ccc(-n3cc[nH]c3=O)n2)c2c(n1)N(c1ccc(C(F)(F)F)cc1C(F)(F)F)CC2 | 7.05 | –
15 | Cc1cc(-n2ccc(N3CCNC3=O)n2)c2c(n1)N(c1ccc(C#N)cc1OC(F)(F)F)CC2 | 6.92 | –
16 | COc1ccc(N2CCc3c(-n4ccc(-n5cc[nH]c5=O)n4)cc(C)nc32)c(C)c1 | 6.92 | –
17 | COc1ccc(N2CCc3c(-n4ccc(N5CCCS5(=O)=O)n4)cc(C)nc32)c(C)c1 | 5.49 | –
18 | COc1ccc(N2CCc3c(-n4ccc(N5CCN(C)C5=O)n4)cc(C)nc32)c(C)c1 | 6.10 | –
19 | Cc1cc(-n2ccc(N3CCNC3=O)n2)c2c(n1)N(c1ccc(C#N)cc1C)CC2 | 7.17 | –
20 | COc1ccc(N2CCc3c(-n4ccc(N5CCNC5=O)n4)cc(C)nc32)c(C)c1 [EMICERFONT] | 7.18 | bioavailability [2]: 65%; Vd [3]: 4.7 L/kg; Activity (Callithrix jacchus [4]): Non-toxic; Kp at 1 h [5]: 4.7; Activity [6]: inactive; Activity (Rattus norvegicus): Dose-dependent effect; Activity (Meriones unguiculatus [7]): Active; Activity (Meriones unguiculatus [8]): Active; clearance [9]: 19 mL/min/kg; Kb [10]: 72.4 nM; Activity (Callithrix jacchus [11]): Dose-dependent effect; Activity (Meriones unguiculatus [12]): Dose-dependent effect; Vd [13]: 2.4 L/kg; bioavailability [14]: 66%; half-life [15]: 1.6 h; Activity (Meriones unguiculatus [16]): Active; half-life [17]: 3.7 h; clearance [18]: 16 mL/min/kg; Kp at 1 h [19]: 3.7
